The structures appear in SMILES notation.

This is an account of results in ChEMBL document CHEMBL2157889, “Design, synthesis and biological evaluation of heterocyclic azoles derivatives containing pyrazine moiety as potential telomerase inhibitors” (Bioorg Med Chem, 2012).

Assay [1] concerns HeLa. Briefly: Antiproliferative activity against human HeLa cells after 48 hrs by MTT method. Format: functional, cell-based.
A short description of assay [2]: Antiproliferative activity against human SW1116 cells after 48 hrs by MTT method. Type of assay: functional, cell-based. Particulars: SW 1116, 48 h.
The subject of assay [3] is BGC-823. Briefly: Antiproliferative activity against human BGC823 cells after 48 hrs by MTT method. Type of assay: functional, cell-based. The note with it: BGC-823, 48 h. The gist of the method: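 MTT assay. Cells were seeded at 10⁴ per well and held 24 h at 37 °C with 5% CO₂. […] After 48 h, 5 mg/mL MTT in PBS was added for 4 h. Formazan was dissolved in DMSO and absorbance read at 490 nm.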

Assay [4] deals with HepG2. The experiment in a line: Antiproliferative activity against human HepG2 cells after 48 hrs by MTT method. Type of assay: functional, cell-based. The note with it: HepG2, 48 h.
The target of assay [5] is Telomerase reverse transcriptase (Homo sapiens, UniProt O14746). The experiment in a line: Inhibition of telomerase in human HepG2 cells after 24 hrs by TRAP-PCR-ELISA assay. Format: cell-based. The method in brief: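 Cells in serum/penicillin/streptomycin medium (37 °C, 5% CO₂) were seeded at 5×10⁴ per T25 flask and allowed to adhere. After 24 h treatment, cells were lysed in RIPA buffer on ice for 30 min and spun at 12,000 g for 20 min at 4 °C. For the kit-based TRAP-PCR-ELISA, PCR ran 94 °C 120 s, then 35 cycles of 94/50/72 °C. Product was hybridised to a DIG probe, captured via biotin-streptavidin, detected with peroxidase anti-DIG, and read at 490 nm.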
Sequence of Telomerase reverse transcriptase (O14746 whole entry): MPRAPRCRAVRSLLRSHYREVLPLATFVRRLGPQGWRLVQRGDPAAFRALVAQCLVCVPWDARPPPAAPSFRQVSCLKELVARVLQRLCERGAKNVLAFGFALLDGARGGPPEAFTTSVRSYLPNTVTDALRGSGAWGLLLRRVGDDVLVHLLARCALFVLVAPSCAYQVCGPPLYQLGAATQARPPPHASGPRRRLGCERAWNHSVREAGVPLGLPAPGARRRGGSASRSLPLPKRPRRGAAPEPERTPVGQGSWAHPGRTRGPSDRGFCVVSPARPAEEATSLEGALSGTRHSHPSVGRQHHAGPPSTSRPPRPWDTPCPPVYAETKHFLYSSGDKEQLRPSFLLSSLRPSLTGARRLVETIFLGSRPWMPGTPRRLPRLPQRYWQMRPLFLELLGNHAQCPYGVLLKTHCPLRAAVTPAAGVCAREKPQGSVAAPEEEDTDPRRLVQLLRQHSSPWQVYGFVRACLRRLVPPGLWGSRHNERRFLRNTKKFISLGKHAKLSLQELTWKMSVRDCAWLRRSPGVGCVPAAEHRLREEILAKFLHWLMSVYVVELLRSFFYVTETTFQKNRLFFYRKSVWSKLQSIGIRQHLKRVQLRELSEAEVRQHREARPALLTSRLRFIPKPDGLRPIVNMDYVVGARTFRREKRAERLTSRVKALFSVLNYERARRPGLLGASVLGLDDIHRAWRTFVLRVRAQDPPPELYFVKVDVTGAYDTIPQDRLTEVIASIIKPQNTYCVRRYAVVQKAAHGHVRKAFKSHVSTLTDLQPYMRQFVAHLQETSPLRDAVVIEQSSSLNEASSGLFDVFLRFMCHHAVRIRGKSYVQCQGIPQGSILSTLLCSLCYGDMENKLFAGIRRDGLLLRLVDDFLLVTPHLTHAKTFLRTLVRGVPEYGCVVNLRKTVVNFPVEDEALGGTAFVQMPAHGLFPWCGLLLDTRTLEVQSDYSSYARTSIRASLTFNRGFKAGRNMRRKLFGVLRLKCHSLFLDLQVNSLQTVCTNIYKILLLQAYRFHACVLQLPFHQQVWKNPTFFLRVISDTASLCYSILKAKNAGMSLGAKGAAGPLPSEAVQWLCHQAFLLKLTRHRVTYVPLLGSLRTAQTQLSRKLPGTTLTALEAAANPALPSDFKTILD

Consider `Fc1ccc(CSc2nnc(-c3cnccn3)o2)cc1`, for which the IC50 in assay [1] was 41.6 µM; in assay [2] it was 22.7 µM; in assay [3], above 50 µM; in assay [4], 16.5 µM; in assay [5], 17.1 µM.

Regarding `Brc1ccc(CSc2nnc(-c3cnccn3)o2)cc1`, the IC50 stood at 21.6 µM in assay [1], 14.4 µM in assay [2], 25.7 µM in assay [3] and 13.2 µM in assay [4].

On to `Fc1ccccc1CSc1nnc(-c2cnccn2)o1`, for which the IC50 in assay [1] stood at 25.3 µM; in assay [2], 16.8 µM; in assay [3], 18.2 µM; in assay [4], 12.5 µM.

In the case of `Fc1ccccc1CSc1nnc(-c2cnccn2)s1`, the IC50 was found to be 32.7 µM in assay [1], 6.77 µM in assay [2], 18.4 µM in assay [3] and 9.52 µM in assay [4].

As for `Fc1cccc(F)c1CSc1nnc(-c2cnccn2)s1`, the IC50 in assay [1] came out at 29.2 µM; in assay [2], 16.8 µM; in assay [3], 18.6 µM; in assay [4], 6.9 µM.

Take `Brc1ccccc1CSc1nnc(-c2cnccn2)n1-c1ccccc1`: the IC50 was above 50 µM in assay [1], 19.4 µM in assay [2], 36.2 µM in assay [3] and 11.6 µM in assay [4].

On to `c1ccc(CSc2nnc(-c3cnccn3)o2)cc1`, for which the IC50 was 21.1 µM in assay [1], 34 µM in assay [2], 25 µM in assay [3] and 11.2 µM in assay [4].

With `Clc1ccccc1CSc1nnc(-c2cnccn2)s1`, the IC50 in assay [1] came to 28.9 µM; in assay [2], 7.53 µM; in assay [3], 20.3 µM; in assay [4], 10.8 µM.

Regarding `Clc1ccc(CSc2nnc(-c3cnccn3)s2)cc1`, the IC50 in assay [1] was 18.9 µM; in assay [2] it was 4.77 µM; in assay [3] it was 13.4 µM; in assay [4], 6.23 µM; in assay [5], 7.88 µM.

For the compound `Clc1ccccc1CSc1nnc(-c2cnccn2)o1`, the IC50 in assay [1] stood at 23 µM; in assay [2], 15.1 µM; in assay [3], 27.7 µM; in assay [4] it was 12.3 µM.

In the case of `Clc1ccc(CSc2nnc(-c3cnccn3)o2)cc1`, the IC50 in assay [1] came out at 24.6 µM; in assay [2] it was 17.3 µM; in assay [3], 30 µM; in assay [4], 11.5 µM.

For the compound `c1ccc(CSc2nnc(-c3cnccn3)n2-c2ccccc2)cc1`, the IC50 in assay [1] is 35.6 µM; in assay [2] it was 15.4 µM; in assay [3] it was above 50 µM; in assay [4] it was 17.1 µM.

Regarding `Clc1cccc(CSc2nnc(-c3cnccn3)n2-c2ccccc2)c1`, the IC50 in assay [1] stood at 13.5 µM; in assay [2] it was 6.61 µM; in assay [3], 20.3 µM; in assay [4], 19.6 µM.

On to `Brc1cccc(CSc2nnc(-c3cnccn3)n2-c2ccccc2)c1`, for which the IC50 in assay [1] was found to be 9.58 µM; in assay [2], 5.03 µM; in assay [3], 18.3 µM; in assay [4], 10.6 µM.

As for `Fc1cccc(F)c1CSc1nnc(-c2cnccn2)n1-c1ccccc1`, the IC50 in assay [1] was above 50 µM; in assay [2], 24.1 µM; in assay [3] it was above 50 µM; in assay [4], 22.6 µM; in assay [5] it was 24.2 µM.

For the compound `Brc1cccc(CSc2nnc(-c3cnccn3)o2)c1`, the IC50 in assay [1] amounted to 30.3 µM; in assay [2], 5.06 µM; in assay [3], 11.5 µM; in assay [4], 5.79 µM; in assay [5] it was 3.59 µM.

For `Clc1ccc(CSc2nnc(-c3cnccn3)n2-c2ccccc2)cc1`, the IC50 was above 50 µM in assay [1]; 12.5 µM in assay [2]; 27.7 µM in assay [3]; 15.3 µM in assay [4]; 13.4 µM in assay [5].

`CN[C@@H]1C[C@H]2O[C@@](C)([C@@H]1OC)n1c3ccccc3c3c4c(c5c6ccccc6n2c5c31)C(=O)NC4` [STAUROSPORINE]: the IC50 in assay [3] turned out to be 6.83 µM.

In the case of `Fc1ccc(CSc2nnc(-c3cnccn3)s2)cc1`, the IC50 in assay [1] was above 50 µM; in assay [2], 17.1 µM; in assay [3], 29.3 µM; in assay [4] it was 10.1 µM; in assay [5] it was 12.1 µM.

Turning to `Fc1ccccc1CSc1nnc(-c2cnccn2)n1-c1ccccc1`, the IC50 in assay [1] is 44.1 µM; in assay [2], 18.8 µM; in assay [3], above 50 µM; in assay [4], 19.3 µM; in assay [5], 17.6 µM.

In the case of `Clc1cccc(CSc2nnc(-c3cnccn3)s2)c1`, the IC50 stood at 29.7 µM in assay [1]; 12.1 µM in assay [2]; 14.7 µM in assay [3]; 7.03 µM in assay [4]; 3.12 µM in assay [5].

On to `Fc1ccc(CSc2nnc(-c3cnccn3)o2)c(F)c1`, for which the IC50 turned out to be 26.7 µM in assay [1], 19.3 µM in assay [2], 33 µM in assay [3] and 14.4 µM in assay [4].

Take `Brc1ccc(CSc2nnc(-c3cnccn3)n2-c2ccccc2)cc1`: the IC50 in assay [1] amounted to 8.63 µM; in assay [2], 6.21 µM; in assay [3], 19.8 µM; in assay [4] it was 11.4 µM; in assay [5], 7.13 µM.

Turning to `Brc1ccccc1CSc1nnc(-c2cnccn2)o1`, the IC50 stood at 8.89 µM in assay [1]; 2.46 µM in assay [2]; 17.6 µM in assay [3]; 4.22 µM in assay [4]; 3.55 µM in assay [5].

As to `Fc1ccc(CSc2nnc(-c3cnccn3)n2-c2ccccc2)c(F)c1`, the IC50 was 12.5 µM in assay [1], 4.65 µM in assay [2], 17.8 µM in assay [3] and 10.4 µM in assay [4].

For `Clc1ccccc1CSc1nnc(-c2cnccn2)n1-c1ccccc1`, the IC50 in assay [1] is above 50 µM; in assay [2], 18.1 µM; in assay [3] it was 34.7 µM; in assay [4] it was 18.8 µM.

For `Clc1cccc(CSc2nnc(-c3cnccn3)o2)c1`, the IC50 in assay [1] amounted to 14.6 µM; in assay [2] it was 7.88 µM; in assay [3], 15.8 µM; in assay [4], 7.5 µM; in assay [5], 6.38 µM.

Turning to `O=c1[nH]cc(F)c(=O)[nH]1` [FLUOROURACIL], the IC50 is 3.25 µM in assay [1], 2.41 µM in assay [2] and 1.3 µM in assay [4].

Turning to `c1ccc(CSc2nnc(-c3cnccn3)s2)cc1`, the IC50 was 34.4 µM in assay [1], 7.88 µM in assay [2], 21.2 µM in assay [3] and 11.3 µM in assay [4].

`Fc1cccc(F)c1CSc1nnc(-c2cnccn2)o1`: the IC50 in assay [1] was above 50 µM; in assay [2], 23.8 µM; in assay [3] it was above 50 µM; in assay [4] it was 17.1 µM.

Turning to `Brc1ccccc1CSc1nnc(-c2cnccn2)s1`, the IC50 in assay [1] came out at 21.3 µM; in assay [2], 6.95 µM; in assay [3], 18.9 µM; in assay [4], 9.81 µM; in assay [5], 3.97 µM.

Regarding `Fc1ccc(CSc2nnc(-c3cnccn3)s2)c(F)c1`, the IC50 amounted to 20.9 µM in assay [1], 5.18 µM in assay [2], 14.5 µM in assay [3] and 9.63 µM in assay [4].

Turning to `Fc1ccc(CSc2nnc(-c3cnccn3)n2-c2ccccc2)cc1`, the IC50 in assay [1] is 7.3 µM; in assay [2], 4.12 µM; in assay [3], 27.2 µM; in assay [4] it was 10.1 µM; in assay [5], 15 µM.

As to `Brc1cccc(CSc2nnc(-c3cnccn3)s2)c1`, the 50% inhibitory concentration (IC50) in assay [1] amounted to 5.43 µM; in assay [2] it was 5.26 µM; in assay [3] it was 16.7 µM; in assay [4], 1.79 µM; in assay [5], 1.54 µM.
